Data: the RNAGym collection of RNA variant scans (doi:10.1126/science.aae0568)
Fewer inactive variants are shown than the library holds.

B1: tRNA (parent)
chain: GUUCCGUUGGCGUAAUGGUAACGCGUCUCCCUCCUAAGGAGAAGACUGCGGGUUCGAGUCCCGUACGGAACG

Variants of: B1
Assay: yeast fitness relative to wild type (ratio to wild type); higher = fitter; tRNA-Arg(CCU), competitive growth, 37 C, YPD
Summary of the method: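 The tRNA-Arg(CCU) gene variants were made by chemical synthesis with a 3% per-site mutation rate at 69 sites and inserted at the native genomic locus of Saccharomyces cerevisiae. After pooling, the strains were competed in YPD at 37°C for 24 hours in six parallel replicates. Gene amplicons from the start population and each end population were read by 100-nucleotide paired-end sequencing, and Darwinian fitness relative to wild type was taken from genotype frequency changes. Genotypes needed ≥ 100 starting reads, and estimates < 0.5 were set to 0.5.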
Variant GUUGCGUUGGCGUAAUGGUAACGCGUCUCCCUCCUAGGGAGAAGACUGCGGGUUCGAGUCCCGUACGGAACG [C4G A37G] has a yeast fitness of 0.851.
GUUGCGUUGGCGUAAUGGUAACGCGUCUCCCUCCUAAGGAGUAGACUGCCGGUUCGAGUCCAGUACUGAACG [C4G A42U G50C C62A G67U] gave a yeast fitness of no more than 0.5.
Work on GUUGGGUUGGAGUAAUGGUAACGCGUCUCCCUCCUAAAGAGAAGACUGCGGGUUCGAGUCCCGUACAGAACG [C4G C5G C11A G38A G67A] yielded a yeast fitness of no more than 0.5.
Work on GUUGCGUUGGCGUAAUGGUAGCGCGUUUCCCUCCUAAGGAGAAGACUGCGGCUUCGAAUCCCGUACGGAACG [C4G A21G C27U G52C G58A] yielded a yeast fitness of no more than 0.5.
With GUUGCGUUGGCGUAAUGGUAACGCGUCUCCCUCCUGAGGAGAAGCCUGCGGGUUCGAGUCUGGUACGGAACG [C4G A36G A45C C61U C62G] the yeast fitness was no more than 0.5.
With GUUGCGUUGGCGUAAUGGUAACGCGUCUCCCUCCUAAGGAGAAGGCUGCGGGUUCGAGUCCCGUACGGAACG [C4G A45G] the yeast fitness was 0.826.
GUUGGGUUGGCGUAAUGGUAACGCGUCUCCAUCCCAAGGAGAAGACUGCGGGUUCGAGUCCCGUACGGAACG [C4G C5G C31A U35C] gave a yeast fitness of no more than 0.5.
For GUUGCGUUGGCGUAAUGGUAACGCGUCUCCCUCCUAAGGAGAUGACUGCGGGUUCGAGUCCCGUACGGAUCG [C4G A43U A70U], the yeast fitness was 0.623.
For GUUGUGUUGGCGUAAUGGUAACGCGUGUCCCUCAUAAGGAGAAGACUGCGGGUUCGAGUCCCGUACGGAACG [C4G C5U C27G C34A], the yeast fitness was no more than 0.5.
With GUUGCGUUGGCGUAAUGGUAACGCGUCUCCCUCCUAAGGAGAAGACUGCGGGUUCGAGUCCCGUACGGCACG [C4G A69C] the yeast fitness was 0.878.
For GUUGCGUUGGCGUAAUGGUAUCGCGUCACGCUCCUAAGGAGAAGACUGCGGGUUCGAGUCCCGUACGGAACG [C4G A21U U28A C30G], the yeast fitness was no more than 0.5.
Variant GUUGGGUUGGCGUAAUGGUAACGCGUCUCUUUCCUAAGGAGAAGUCUGCGGGUUCGAGUCCCGUACGGAACG [C4G C5G C30U C31U A45U] has a yeast fitness of no more than 0.5.
In the case of GUUGCGUUGGCGUAAUGGUAACGCGUCUCCCUCCUAAGGGGUAGACUGCGGGUUCGAGUCCCGUACGGAACG [C4G A40G A42U], the yeast fitness is reported as no more than 0.5.
GUUGGGUUGGAGUAAUGGUAACGCGUCUCCCUCCUAAGGAGAAGACUGCGGGUUCGAGUCCCGUACGGCCCG [C4G C5G C11A A69C A70C] gave a yeast fitness of no more than 0.5.
With GUUGCGUUGGCGUAAUGGUAACGCGUCUCCCUCCUAAGGAGAAGACUGCGGGUUCGUGUCCCGUACGGAUCG [C4G A57U A70U] the yeast fitness was 0.869.
For GUUGCGUUGGCGUAAUGGUAACGCGUCUCCCUCCUACGGAGAAGACUGCGAGUUCGAGUCCCGUACGGAACG [C4G A37C G51A], the yeast fitness was 0.628.
Variant GUUGUGUUGGCGUAAUGGUAACGCGUCUCCCUCCUAAGGAGAAGACUGCGAGCUCGAGUCCUGUACGGAACG [C4G C5U G51A U53C C62U] has a yeast fitness of no more than 0.5.
Variant GUUGGGUUGACGUAAUGAUAACGCGUCUCCCUCCUAAGGAGAACACUGCGGGUUCGAGUCAUGUAUGGAACG [C4G C5G G10A G18A G44C C61A C62U C66U] has a yeast fitness of no more than 0.5.
With GUUGCGUUGGCGUAAUGGUAACGCGUCUCCCUCCUAAGGGGAAGACUGCGGGUUCCAGUCCCGUACGGAACG [C4G A40G G56C] the yeast fitness was 0.537.
For GUUGCGUUGGCGUAAUGGUAACGCGUCUCCCUCCUAAGGAGAAGACUGCGGGUUCGAGUCCCGUGCGGAACG [C4G A65G], the yeast fitness was 1.02.
For GUUGCGUUGGCGUAAUGGUAACGCGUCUCCCUCCUAAGGAGAAGACUGCGGGUUCGAGUCCCGUUCGGAACG [C4G A65U], the yeast fitness was 0.793.
With GUUGCGUUGGCGUAAUGGUAACGCGUCUCCCUCCUUAGGAGAAGACUGCGGGUUCGAGUCCCGUAGGGAACG [C4G A36U C66G] the yeast fitness was no more than 0.5.
For GUUGUGUUGGCGUAAUGGUAACGCGUCUCCCUCCUAAGGAGAAGACAGCGGGUUUGCGUCCCGUACGGAACG [C4G C5U U47A C55U A57C], the yeast fitness was no more than 0.5.
With GUUGCGUUGGAGUAAUGGUAACGCGUCUCCCUCCAAAGGAGAAGGCUGUGGGUUCGAGGCCCGUACUGAACG [C4G C11A U35A A45G C49U U59G G67U] the yeast fitness was no more than 0.5.
In the case of GUUGCGUUGGCGUAAUGGUAACGCGUCUCCCUCCUCGGGAGAAGACUGCGGGUUCGAGUCCCGAACGGAACG [C4G A36C A37G U64A], the yeast fitness is reported as no more than 0.5.
GUUGCGUUGGAGUAAUGGCAACCCGUCUCCCUCCUAAGGAGAAGACCGCGGGUUCGAGUCCCGUACGGAACG [C4G C11A U19C G23C U47C] showed a yeast fitness of 0.663.
Variant GUUGCGUUGGCGUAAUGGUAACGCGUCUCCCUCCUUAGGAGAAGAUUGCGGGUUCGAGUCCCGUACGGAACG [C4G A36U C46U] has a yeast fitness of 0.59.
GUUGCGUUGGCGUAAUGGUAUCGCGUCUCCCUCCUAAGGAGAAGACUGGGGGUUCGAGUCCCGUAGGCAACG [C4G A21U C49G C66G G68C] showed a yeast fitness of 0.673.
In the case of GUUGUGUUGGCGUAAUGGUAACGCGUCUCCCUCCUAAGGAGAAGACUGCGGGUUUGAGUCCCGUACGGAACG [C4G C5U C55U], the yeast fitness is reported as 0.544.
With GUUGUGUUGGCGUAAUGGUAACGCGUCUCCCUCCUAUGGAGAAGACUGCGGGUUCGAGUCACGUACGGAACG [C4G C5U A37U C61A] the yeast fitness was no more than 0.5.
GUUGCGUUGGAGUAAUGGUAACGCGUCUUCCUUCUAAGGAGAAGACUGCGGGUCCGAGUCCCGUACGGAACG [C4G C11A C29U C33U U54C] showed a yeast fitness of no more than 0.5.
For GUUGCGUUGGCGUAAUGGUAACGCGUCUCCCUCCUAAGGAGAAGACUGCGGGUUCGGGUCUCGUACGGAACG [C4G A57G C61U], the yeast fitness was 0.629.
For GUUGCGUUGGCGUAAUGGUAACGCGUCUCCCUCCUAAGGUGAAGACUGAGGGUUUGAGUCCCGUACGGAACG [C4G A40U C49A C55U], the yeast fitness was 0.515.
Variant GUUGAGUUGGCGUAAUGGUACCGCGUCUCCCUCCUAAGGAGAAGACUGCGGGUACGAGUCCCGUUCGGCACG [C4G C5A A21C U54A A65U A69C] has a yeast fitness of no more than 0.5.
With GUUGUGUUGGUGUGAUGGUAACGCGUCUCCCUCCUAAGGAGAAGACUGCGGGUUCGAGUCCCGUACGGAACG [C4G C5U C11U A14G] the yeast fitness was no more than 0.5.
With GUUGGGUUGGCGUGAUGGUAACGCGUCUCCCUCCUAAGGAGAGGACUGCGGGUUCGAGUCCCGUACGGAACG [C4G C5G A14G A43G] the yeast fitness was no more than 0.5.
With GUUGGGUUGGCGUAAUGGUAACGCGUCUCCCUCCUAAGGAGAGGACUGCGGGUUCGAGUCCCAUACGGAACG [C4G C5G A43G G63A] the yeast fitness was no more than 0.5.
Work on GUUGCGUUGGCGUAAUGGUAACGCGUCUCCCUCCUAAGGAGAAGACUGCGGGUUCGAGUCCCGUCCGGCACG [C4G A65C A69C] yielded a yeast fitness of no more than 0.5.
